Compound activity deposited in PubChem BioAssay by several laboratories.
HSV augment – increases HSV replication in cells | AID 1956 | maximum fold increase | HSV replication augmentation in cells, fold increase | actives 0.005% (n = 220,000); in the data active means maximum fold increase above about 1.5; inconclusive means no clear call, values can overlap the other calls; tested in PC3 cells
Furin inh – blocks human furin protease activity; P09958; purified furin, fluorogenic substrate cleavage; inhibition, % at 20 µM or 30 µM; actives 0.061% (n = 220,000); in the data active means inhibition above about 25%
b-catenin transl – alters nuclear translocation of beta-catenin in HeLa cells; immunofluorescence imaging; nuclear translocation activity, % at 5 µM; actives 0.3% (n = 190,000); AID 1665;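 active means nuclear translocation activity above 50% at 5 µM, with a well cell count of 50 or more; inconclusive means wells under 50 cells across six images, flagged as toxic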;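 further: per-cell ratio of nuclear to cytoplasmic median beta-catenin stain intensity; plate controls were DMSO negative control for no effect and GSK-3 inhibitor IX positive control for full effect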
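System: Human HeLa cells, endogenous beta-catenin | Compound dosing: 5 µM primary, 0.02–20 µM confirmation | Timing: 24 h compound exposure at 37°C, 5% CO2 | Measured by: Fluorescence imaging of beta-catenin antibody stain plus DAPI | Read-out basis: % activation of per-cell nuclear versus cytoplasmic median beta-catenin signal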
Ins promoter up – MIN6 insulin promoter up-regulation; MIN6 insulin promoter-GFP reporter, high-content imaging; stronger effect = higher value; z-score at 5 µM; actives 0.3% (n = 190,000);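 active means z-score above 3 at 5 µM with at least 500 cells counted in the well; inconclusive means wells under 500 cells, flagged as cytotoxic or low count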
MT stabilize HCS – microtubule stabilization, imaging screen. HeLa tubulin immunostaining HCS, 24 h; share of cells brighter than vehicle mean+2SD. % tubulin-high responders, % at 10 µM. actives 0.83% (n = 200,000). AID 2205;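 active means plate Z-score above 3 for both tubulin-high and condensed-nucleus cell shares, with cell loss under 80%, at 10 µM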;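 further: anti alpha tubulin signal scored within the nucleus-defined area of each cell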
Autophagy HCS – alters autophagy in cells | MEF GFP-LC3 puncta imaging; test concentration mostly 10 µM | calls only at 10 µM (by protocol) | actives 0.98% (n = 190,000) | AID 463193;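 active means percentage of spot-positive cells more than 3 SD above its plate mean, without a fluorescence outlier flag or 80% toxicity; inconclusive means no clear call, values can overlap the other calls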;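 further: spot-positive cell cutoff set from DMSO-treated cells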
Active calls of the source: *; i = inactive; ? = inconclusive; · = no result given; + = active, no number. Most compounds without a hit are left out; they make up all but 1.9% or so of the library.

SMILES	HSV augment	Furin inh	b-catenin transl	Ins promoter up	MT stabilize HCS	Autophagy HCS
Oc1ccccc1CN1CCCN(Cc2ccccc2O)C1	i	-22.6	0.8	-0.27	3.4	+
C=CCn1c(=NC(=O)c2cc(-c3cccs3)nc3ccccc23)sc2cc(S(N)(=O)=O)ccc21	i	-2.4	0.0	8.96*	2.9	i
Fc1ccc(C2C3=C(Nc4ncnn42)c2ccccc2OC3c2ccncc2)cc1 (centres undefined)	i	-13.6	·	-0.12	1.2	i
Nc1nonc1C(=O)NCCNCc1cc(Br)ccc1OCc1ccc(F)cc1	i	-19.9	2.0	?	1.6	+
CCOC(=O)C1=c2/c(=C/c3ccncc3)c(N)c(C(=O)OC)n2C(=O)C(c2ccncc2)S1 (centres undefined)	i	-11.2	-1.9	-0.62	1.8	i
CCOC(=O)c1c2ccc(OCC(=O)NN)cc2n2ccccc12	i	-16.7	-0.6	2.59	2.1	i
COC(=O)c1c(C)[nH]c(-c2csc(N)n2)c1C	i	-9.4	-0.1	2.52	12.9*	i
N#CC(c1cccc(Cl)c1)c1ccc2c(C(F)(F)F)cc(C(F)(F)F)nc2n1 (centres undefined)	i	-18.7	0.5	?	3.3	+
